Assay results: ChEMBL document CHEMBL2311393 (Bioorg Med Chem Lett, 2013)
Activity calls are given as the source filed them. The rule behind the calls is not given here.

What was measured:
MCF7 [1] = assay: Antiproliferative activity against human MCF7 cells; assay type: functional, cell-based
Outline: (§1)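 Growth inhibition in SKBr3 (ER-negative, Her2-overexpressing) and MCF-7 (ER-positive) breast cancer cells, run per an earlier published protocol. Values are mean ± standard deviation of at least two separate experiments, each in triplicate.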

SK-BR-3 = assay: Antiproliferative activity against human SKBR3 cells; assay type: functional, cell-based; outline: as §1
MCF7 [2] = assay: Effect on Hsp90 protein level in human MCF7 cells at 0.1 to 2.5 uM after 24 hrs by Western blot analysis; assay type: functional, cell-based
Outline: (§2)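 MCF-7 cells were treated with the compound across a concentration series. Cell lysates were then probed by western blot for the Hsp90 client proteins Raf and Akt, for Hsp90 itself, and for actin as a non-Hsp90-dependent control protein.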

[3] = molecular target: T1, Heat shock protein HSP90 (Homo sapiens) (UniProt P07900+P08238); assay: Inhibition of Hsp90 in human MCF7 cells assessed as degradation of client protein Akt after 24 hrs by Western blot analysis; assay type: cell-based; outline: as §2
[4] = molecular target: T1, Heat shock protein HSP90 (Homo sapiens); assay: Inhibition of Hsp90 in human MCF7 cells assessed as degradation of client protein Raf after 24 hrs by Western blot analysis; assay type: cell-based; outline: as §2

Row | IC50 (MCF7 [1]) [µM] | IC50 (SK-BR-3) [µM] | inhibition [3] | inhibition [4] | Structure (SMILES) | Activity (MCF7 [2])
1 | 1.07 | 0.96 | – | – | CC(C)=CCc1cc(C(=O)Nc2cc3ccc(OCCCNC(C)(C)c4ccccc4)c(C)c3oc2=O)ccc1O | –
2 | 18.1 | 7.57 | – | – | CC(C)=CCc1cc(C(=O)Nc2cc3ccc(OCCCNCC(=O)O)c(C)c3oc2=O)ccc1O | –
3 | 2.82 | 1.06 | – | – | COC(=O)CNCCCOc1ccc2cc(NC(=O)c3ccc(O)c(CC=C(C)C)c3)c(=O)oc2c1C | –
4 | 1.07 | 0.66 | – | – | CC(C)=CCc1cc(C(=O)Nc2cc3ccc(OCCCNC4CCCCC4)c(C)c3oc2=O)ccc1O | –
5 | 1.03 | 0.77 | – | – | CC(C)=CCc1cc(C(=O)Nc2cc3ccc(OCCCN[C@@H]4C[C@H]5CC[C@@H]4C5)c(C)c3oc2=O)ccc1O | –
6 | 1.31 | 1.6 | – | – | CC(C)=CCc1cc(C(=O)Nc2cc3ccc(OCCCN(C(C)C)C(C)C)c(C)c3oc2=O)ccc1O | –
7 | 1.14 | 0.88 | – | – | CC(C)=CCc1cc(C(=O)Nc2cc3ccc(OCCCN(C)C(C)(C)C)c(C)c3oc2=O)ccc1O | –
8 | 1.55 | 0.92 | – | – | CC(C)=CCc1cc(C(=O)Nc2cc3ccc(OCC4CCN(C)C4)c(C)c3oc2=O)ccc1O (stereo not given) | –
9 | > 50 | > 50 | – | – | CCCN(CCC)CCCOc1ccc2cc(NC(=O)c3ccc(O)c(CC=C(C)C)c3)c(=O)oc2c1C | –
10 | 1.46 | 2.29 | – | – | CC(C)=CCc1cc(C(=O)Nc2cc3ccc(OCCCNCC(N)=O)c(C)c3oc2=O)ccc1O | –
11 | 2.64 | 1.3 | – | – | CC(C)=CCc1cc(C(=O)Nc2cc3ccc(OCC4CCCN(C)C4)c(C)c3oc2=O)ccc1O (stereo not given) | –
12 | 1.05 | 0.57 | – | – | CC(C)=CCc1cc(C(=O)Nc2cc3ccc(OCCCN(C)C(C)C)c(C)c3oc2=O)ccc1O | –
13 | > 50 | > 50 | – | – | CC(C)=CCc1cc(C(=O)Nc2cc3ccc(OCCCN(C)c4ccccc4)c(C)c3oc2=O)ccc1O | –
14 | 0.98 | 0.99 | – | – | CCCNCCCOc1ccc2cc(NC(=O)c3ccc(O)c(CC=C(C)C)c3)c(=O)oc2c1C | –
15 | > 50 | > 50 | – | – | CC(C)=CCc1cc(C(=O)Nc2cc3ccc(OCCCN4CCCCC4)c(C)c3oc2=O)ccc1O | –
16 | 0.91 | 0.47 | – | – | CC(C)=CCc1cc(C(=O)Nc2cc3ccc(OCCCNCc4ccccc4)c(C)c3oc2=O)ccc1O | –
17 | 0.95 | 0.66 | – | – | CC(C)=CCc1cc(C(=O)Nc2cc3ccc(OCCCNC(C)(C)C)c(C)c3oc2=O)ccc1O | –
18 | 1.45 | 1 | – | – | CC(C)=CCc1cc(C(=O)Nc2cc3ccc(OCCCN[C@H](C)c4ccccc4)c(C)c3oc2=O)ccc1O | –
19 | 1.32 | 1.03 | – | – | CC(C)=CCc1cc(C(=O)Nc2cc3ccc(OCCCNCC(C)C)c(C)c3oc2=O)ccc1O | –
20 | 2.19 | 0.73 | – | – | CCN(C)CCCOc1ccc2cc(NC(=O)c3ccc(O)c(CC=C(C)C)c3)c(=O)oc2c1C | –

Row | IC50 (MCF7 [1]) [µM] | IC50 (SK-BR-3) [µM] | inhibition [3] | inhibition [4] | Structure (SMILES) | Activity (MCF7 [2])
21 | 0.99 | 0.72 | – | – | CC(C)=CCc1cc(C(=O)Nc2cc3ccc(OCCCN4CCCC4)c(C)c3oc2=O)ccc1O | –
22 | 0.74 | 0.75 | – | – | CC(C)=CCc1cc(C(=O)Nc2cc3ccc(OCCCNC(C)C)c(C)c3oc2=O)ccc1O | –
23 | 0.82 | 0.62 | – | – | CC(=O)Oc1ccc(C(=O)Nc2cc3ccc(OCC4CCCNC4)c(C)c3oc2=O)cc1CC=C(C)C (stereo not given) | –
24 | 11.5 | 10.7 | – | – | CC(C)=CCc1cc(C(=O)Nc2cc3ccc(OCCCN(C)Cc4ccccc4)c(C)c3oc2=O)ccc1O | –
25 | 1.2 | 1.01 | – | – | CC(C)=CCc1cc(C(=O)Nc2cc3ccc(OCCCN4CCN(C)CC4)c(C)c3oc2=O)ccc1O | –
26 | 0.71 | 0.64 | – | – | CC(C)=CCc1cc(C(=O)Nc2cc3ccc(OCCC4CCCCN4)c(C)c3oc2=O)ccc1O (stereo not given) | –
27 | 1.08 | 0.97 | – | – | CC(C)=CCc1cc(C(=O)Nc2cc3ccc(OCCCN(C)C4CCCCC4)c(C)c3oc2=O)ccc1O | –
28 | 1.56 | 0.61 | – | – | CC(C)=CCc1cc(C(=O)Nc2cc3ccc(OCCCNCCO)c(C)c3oc2=O)ccc1O | –
29 | 1.65 | 0.74 | – | – | CC(=O)Oc1ccc(C(=O)Nc2cc3ccc(OCC4CCCN(C)C4)c(C)c3oc2=O)cc1CC=C(C)C (stereo not given) | –
30 | 1.88 | 0.88 | – | – | CC(=O)Oc1ccc(C(=O)Nc2cc3ccc(OCC4CCN(C)C4)c(C)c3oc2=O)cc1CC=C(C)C (stereo not given) | –
31 | – | 10 | – | – | CO[C@@H]1[C@@H](O)[C@@H](O)[C@H](Oc2ccc3cc(NC(=O)c4ccc(O)c(CC=C(C)C)c4)c(=O)oc3c2C)OC1(C)C | –
32 | 0.71 | 0.64 | – | – | CC(=O)Oc1ccc(C(=O)Nc2cc3ccc(OCCC4CCCCN4)c(C)c3oc2=O)cc1CC=C(C)C (stereo not given) | –
33 | > 50 | > 50 | – | – | CC(C)=CCc1cc(C(=O)Nc2cc3ccc(OCCCNc4ccccc4)c(C)c3oc2=O)ccc1O | –
34 | 0.98 | 0.72 | – | – | CCNCCCOc1ccc2cc(NC(=O)c3ccc(O)c(CC=C(C)C)c3)c(=O)oc2c1C | –
35 | 0.93 | 0.82 | – | – | CC(C)=CCc1cc(C(=O)Nc2cc3ccc(OCCCN4CCNCC4)c(C)c3oc2=O)ccc1O | –
36 | > 50 | > 50 | – | – | CC(C)=CCc1cc(C(=O)Nc2cc3ccc(OCCCN4CCOCC4)c(C)c3oc2=O)ccc1O | –
37 | 6.39 | 4.9 | – | – | CCN(CC)CCCOc1ccc2cc(NC(=O)c3ccc(O)c(CC=C(C)C)c3)c(=O)oc2c1C | –
38 | 0.32 | 0.31 | Dose-dependent effect | Dose-dependent effect | CC(C)=CCc1cc(C(=O)Nc2cc3ccc(OCCCNC45CC6CC(CC(C6)C4)C5)c(C)c3oc2=O)ccc1O | inactive
39 | 0.79 | 0.6 | – | – | CC(C)=CCc1cc(C(=O)Nc2cc3ccc(OCC4CCCNC4)c(C)c3oc2=O)ccc1O (stereo not given) | –
